The record followed here is ChEMBL document CHEMBL3085747, “Synthesis and biological evaluation of substituted 1,2,3-benzotriazines and pyrido[3,2-d]-1,2,3-triazines as inhibitors of vascular endothelial growth factor receptor-2” (2013).

Where only a bound is given, the exact number is not on record here.

One assay in a line: Ratio of PTK787 GI50 to compound GI50 for HMVEC after 4 days by MTT assay. Format: functional, Homo sapiens.
Details: not given
Consider `COc1cc2c(Nc3ccc(F)c(Cl)c3)nnnc2cc1OCCCCl`, for which the RatioGI50 is given as 4.

A further assay can be described thus: Growth inhibition of HMVEC after 4 days by MTT assay. Format: functional. Conditions: Homo sapiens, 96 h. In a few lines:
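Human microvascular endothelial cells were grown in DMEM with 4 mM L-glutamine, 4.50 g/L glucose and 10% heat-inactivated FBS. Cells were seeded at 2 × 10³/well for 24 h, then exposed to a range of compound concentrations for 4 days at 37 °C. MTT (2 mg/mL) was added, cells were dissolved in DMSO, and A570 was read. Growth inhibition is relative to untreated cells. GI50 is the mean of three independent experiments.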
One may read the GI50 as the concentration that inhibits growth by half. In the case of `CCOc1cc2nnnc(Nc3ccc(Br)c(F)c3)c2cc1OC`, the GI50 is 73.3 µM.
As to `CCOc1cc2nnnc(Nc3cccc(C(F)(F)F)c3)c2cc1OC`, the 50% growth inhibitory concentration (GI50) is > 80 µM.
On the same count and under the same terms, the value for `CCOc1cc2nnnc(Nc3ccc(C(F)(F)F)cc3)c2cc1OC` was > 80 µM.
As to `CCOc1cc2nnnc(Nc3cccc(OC(F)(F)F)c3)c2cc1OC`, the concentration for 50% growth inhibition (GI50) came out at 23.3 µM.
Still for that read-out and setting: the value for `CCOc1cc2nnnc(Nc3ccc(OC(F)(F)F)cc3)c2cc1OC` was > 80 µM.
The same measure, in the same setting: for `CCOc1cc2nnnc(Nc3cccc(Cl)c3)c2cc1OC` the value was 60 µM.
In turn, `CCOc1cc2nnnc(Nc3ccc(F)c(C(F)(F)F)c3)c2cc1OC` gave a GI50 of 31.7 µM.
`CCOc1cc2nnnc(Nc3ccccc3F)c2cc1OC`: the concentration for 50% growth inhibition (GI50) was > 80 µM.
Molecule `CCOc1cc2nnnc(Nc3cccc(Br)c3)c2cc1OC` yielded a concentration for 50% growth inhibition (GI50) of 39.8 µM.
Same read-out and setting: for `CCCCOc1cc2nnnc(Nc3ccc(Br)c(F)c3)c2cc1OC` the value was > 80 µM; for `CCCCOc1cc2nnnc(Nc3ccc(Cl)c(Cl)c3)c2cc1OC`, 15.5 µM; for `CCCCOc1cc2nnnc(Nc3ccc(C(F)(F)F)cc3)c2cc1OC`, > 80 µM.
Consider `CCCCOc1cc2nnnc(Nc3ccc(OC(F)(F)F)cc3)c2cc1OC`, for which the concentration for 50% growth inhibition (GI50) was 30 µM.
The molecule `CCCCOc1cc2nnnc(Nc3ccc(F)c(C(F)(F)F)c3)c2cc1OC` gave a 50% growth inhibitory concentration (GI50) of 16.1 µM.
The same measure, in the same setting: for `CCCCOc1cc2nnnc(Nc3ccccc3F)c2cc1OC` the value was > 80 µM; for `CCCCOc1cc2nnnc(Nc3cccc(Br)c3)c2cc1OC`, 16.8 µM; for `CCCCOc1cc2nnnc(Nc3ccc(F)cc3)c2cc1OC`, > 80 µM.
Same read-out and setting: for `CCCCOc1cc2nnnc(Nc3ccc(C)cc3)c2cc1OC` the value was > 80 µM.
Regarding `CCCCCOc1cc2nnnc(Nc3ccc(Cl)cc3)c2cc1OC`, the 50% growth inhibitory concentration (GI50) worked out at 25.3 µM.
On to `CCCCCOc1cc2nnnc(Nc3ccc(Br)c(F)c3)c2cc1OC`, for which the GI50 is > 80 µM.
On the same count and under the same terms, the value for `CCCCCOc1cc2nnnc(Nc3cc(F)cc(F)c3)c2cc1OC` was 27.9 µM.
Same read-out and setting: the value for `CCCCCOc1cc2nnnc(Nc3cccc(OC(F)(F)F)c3)c2cc1OC` was 42.6 µM; that for `CCCCCOc1cc2nnnc(Nc3ccc(OC(F)(F)F)cc3)c2cc1OC` was 38 µM.
The same measure, in the same setting: for `CCCCCOc1cc2nnnc(Nc3ccc(F)cc3)c2cc1OC` the value was > 80 µM; for `COc1cc2c(Nc3ccc(C(F)(F)F)cc3)nnnc2cc1OCCCCl`, 44.4 µM.
`COc1cc2c(Nc3ccc(C)cc3)nnnc2cc1OCCCCl` gave a GI50 of 17.1 µM.
Same read-out and setting: for `COc1cc2c(Nc3ccc(F)c(Cl)c3)nnnc2cc1OCCCCl` the value was 7.98 µM; for `Clc1ccc(Nc2nnnc3ccc(Cl)nc23)cc1`, 10.5 µM.
The molecule `Fc1cc(Nc2nnnc3ccc(Cl)nc23)ccc1Br` registered a 50% growth inhibitory concentration (GI50) of 9.56 µM.
For `Clc1cc(Cl)cc(Nc2nnnc3ccc(Cl)nc23)c1`, the concentration for 50% growth inhibition (GI50) was 7.93 µM.
`FC(F)(F)c1cccc(Nc2nnnc3ccc(Cl)nc23)c1`: it took 5.25 µM to inhibit growth by half (GI50).
The molecule `FC(F)(F)c1ccc(Nc2nnnc3ccc(Cl)nc23)cc1` had a GI50 of 8.06 µM.
On the same count and under the same terms, the value for `FC(F)(F)Oc1cccc(Nc2nnnc3ccc(Cl)nc23)c1` was 4.28 µM; that for `FC(F)(F)Oc1ccc(Nc2nnnc3ccc(Cl)nc23)cc1` was 11.5 µM; that for `Fc1ccc(Nc2nnnc3ccc(Cl)nc23)cc1C(F)(F)F` was 10.8 µM.
In the case of `Fc1ccccc1Nc1nnnc2ccc(Cl)nc12`, halving of growth (GI50) required 10.8 µM.
The same measure, in the same setting: the value for `Clc1ccc2nnnc(Nc3cccc(Br)c3)c2n1` was 7.24 µM; that for `Clc1ccc(Nc2nnc(Cc3ccncc3)c3ccccc23)cc1` was 38.1 µM.
